According to ChEMBL document CHEMBL4138161, “Discovery of simplified sampangine derivatives as novel fungal biofilm inhibitors” (Eur J Med Chem, 2018):
Values after ≈ are worked out from the molar mass of the structure shown.

Columns and labels:
Assay type in all cases: functional
[1] = system: Candida parapsilosis; experiment: Antifungal activity against Candida parapsilosis 22019 after 24 hrs by spectrophotometric analysis; settings: Lodderomyces parapsilosis, 22019, 24 h
Procedure, shortened: (§1)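 Broth microdilution in RPMI 1640, inoculum 5×10^3 CFU/mL, compounds from 6.4 mg/mL DMSO stocks, 35 ℃ for 24 h. Growth read as OD600; MIC80 taken as lowest concentration giving 80% growth inhibition. Triplicate.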

[2] = system: Trichophyton rubrum; experiment: Antifungal activity against Trichophyton rubrum Cmccftla after 24 hrs by spectrophotometric analysis; procedure, shortened: as §1
[3] = system: Nakaseomyces glabratus; experiment: Antifungal activity against Candida glabrata 537 after 24 hrs by spectrophotometric analysis; settings: Nakaseomyces glabratus, 537, 24 h; procedure, shortened: as §1
[4] = system: Candida albicans; experiment: Antifungal activity against Candida albicans SC5314 after 24 hrs by spectrophotometric analysis; settings: SC5314, 24 h; procedure, shortened: as §1
[5] = system: Nannizzia gypsea; experiment: Antifungal activity against Microsporum gypseum Cmccfmza after 24 hrs by spectrophotometric analysis; procedure, shortened: as §1
[6] = system: Cryptococcus neoformans; experiment: Antifungal activity against Cryptococcus neoformans 32609 after 24 hrs by spectrophotometric analysis; settings: Cryptococcus neoformans, 32609, 24 h; procedure, shortened: as §1
[7] = system: Aspergillus fumigatus; experiment: Antifungal activity against Aspergillus fumigatus 07544 after 24 hrs by spectrophotometric analysis; settings: Aspergillus fumigatus, 07544, 24 h; procedure, shortened: as §1

Compound	MIC80 [1] [µg/mL]	MIC80 [2] [µg/mL]	MIC80 [3] [µg/mL]	MIC80 [4] [µg/mL]	MIC80 [5] [µg/mL]	MIC80 [6] [µg/mL]	MIC80 [7] [µg/mL]
CC(C)(C)OC(=O)N1CCC(c2ccnc3c2C(=O)c2sc([N+](=O)[O-])cc2C3=O)CC1	> 64	8 (≈ 18 µM)	> 64	32 (≈ 72.2 µM)	16 (≈ 36.1 µM)	8 (≈ 18 µM)	> 64
Cc1ccnc2c1C(=O)c1scc([N+](=O)[O-])c1C2=O	> 64	4 (≈ 14.6 µM)	4 (≈ 14.6 µM)	4 (≈ 14.6 µM)	8 (≈ 29.2 µM)	4 (≈ 14.6 µM)	> 64
CN(C)c1ccc(-c2ccnc3c2C(=O)c2sc([N+](=O)[O-])cc2C3=O)cc1	32 (≈ 84.3 µM)	4 (≈ 10.5 µM)	> 64	32 (≈ 84.3 µM)	16 (≈ 42.2 µM)	16 (≈ 42.2 µM)	> 64
Cc1ccnc2c1C(=O)c1cn(C)cc1C2=O	> 64	64 (≈ 283 µM)	> 64	> 64	> 64	> 64	> 64
Cc1cc[n+]([O-])c2c1C(=O)c1sc([N+](=O)[O-])cc1C2=O	32 (≈ 110 µM)	8 (≈ 27.6 µM)	64 (≈ 220 µM)	8 (≈ 27.6 µM)	4 (≈ 13.8 µM)	4 (≈ 13.8 µM)	> 64
CC(C)(C)OC(=O)/C=C\c1ccnc2c1C(=O)c1sc([N+](=O)[O-])cc1C2=O	> 64	4 (≈ 10.4 µM)	> 64	32 (≈ 82.8 µM)	4 (≈ 10.4 µM)	4 (≈ 10.4 µM)	> 64
Cc1ccnc2c1C(=O)c1sccc1C2=O	> 64	4 (≈ 17.4 µM)	8 (≈ 34.9 µM)	16 (≈ 69.8 µM)	> 64	16 (≈ 69.8 µM)	16 (≈ 69.8 µM)
Cc1ccnc2c1C(=O)c1occc1C2=O	> 64	> 64	> 64	> 64	> 64	64 (≈ 300 µM)	> 64
CCC(C)n1ncn(-c2ccc(N3CCN(c4ccc(OCC5COC(Cn6cncn6)(c6ccc(Cl)cc6Cl)O5)cc4)CC3)cc2)c1=O (stereo not drawn) [ITRACONAZOLE]	8 (≈ 11.3 µM)	4 (≈ 5.67 µM)	1 (≈ 1.42 µM)	8 (≈ 11.3 µM)	4 (≈ 5.67 µM)	4 (≈ 5.67 µM)	8 (≈ 11.3 µM)
CC(C)c1cnc2c(c1)C(=O)c1sc([N+](=O)[O-])cc1C2=O	4 (≈ 13.2 µM)	1 (≈ 3.31 µM)	4 (≈ 13.2 µM)	2 (≈ 6.62 µM)	1 (≈ 3.31 µM)	0.5 (≈ 1.65 µM)	4 (≈ 13.2 µM)
Cc1ccnc2c1C(=O)C1=C(OC(C)(C)C1)C2=O	> 64	64 (≈ 263 µM)	16 (≈ 65.8 µM)	> 64	> 64	> 64	64 (≈ 263 µM)

More lines, now with the values ahead:

MIC80 [1] [µg/mL]	MIC80 [2] [µg/mL]	MIC80 [3] [µg/mL]	MIC80 [4] [µg/mL]	MIC80 [5] [µg/mL]	MIC80 [6] [µg/mL]	MIC80 [7] [µg/mL]	Compound
1 (≈ 3.16 µM)	4 (≈ 12.6 µM)	4 (≈ 12.6 µM)	1 (≈ 3.16 µM)	2 (≈ 6.32 µM)	0.5 (≈ 1.58 µM)	64 (≈ 202 µM)	CCCCc1ccnc2c1C(=O)c1sc([N+](=O)[O-])cc1C2=O
4 (≈ 12.6 µM)	1 (≈ 3.16 µM)	4 (≈ 12.6 µM)	2 (≈ 6.32 µM)	1 (≈ 3.16 µM)	0.5 (≈ 1.58 µM)	4 (≈ 12.6 µM)	CCCCc1cnc2c(c1)C(=O)c1sc([N+](=O)[O-])cc1C2=O
32 (≈ 74.1 µM)	32 (≈ 74.1 µM)	16 (≈ 37 µM)	32 (≈ 74.1 µM)	16 (≈ 37 µM)	32 (≈ 74.1 µM)	64 (≈ 148 µM)	O=C1c2cc([N+](=O)[O-])sc2C(=O)c2c(C(Br)Br)ccnc21
8 (≈ 23.8 µM)	8 (≈ 23.8 µM)	16 (≈ 47.6 µM)	8 (≈ 23.8 µM)	4 (≈ 11.9 µM)	4 (≈ 11.9 µM)	32 (≈ 95.1 µM)	O=C1c2cc([N+](=O)[O-])sc2C(=O)c2c(-c3ccccc3)ccnc21
8 (≈ 27.8 µM)	1 (≈ 3.47 µM)	0.125 (≈ 0.434 µM)	4 (≈ 13.9 µM)	2 (≈ 6.94 µM)	8 (≈ 27.8 µM)	16 (≈ 55.5 µM)	O=Cc1ccnc2c1C(=O)c1sc([N+](=O)[O-])cc1C2=O
1 (≈ 3.47 µM)	0.5 (≈ 1.73 µM)	1 (≈ 3.47 µM)	0.5 (≈ 1.73 µM)	0.25 (≈ 0.867 µM)	0.25 (≈ 0.867 µM)	2 (≈ 6.94 µM)	CCc1cnc2c(c1)C(=O)c1sc([N+](=O)[O-])cc1C2=O
4 (≈ 12 µM)	1 (≈ 3.01 µM)	4 (≈ 12 µM)	2 (≈ 6.02 µM)	4 (≈ 12 µM)	4 (≈ 12 µM)	8 (≈ 24.1 µM)	CCOC(=O)c1ccnc2c1C(=O)c1sc([N+](=O)[O-])cc1C2=O
32 (≈ 82.8 µM)	8 (≈ 20.7 µM)	> 64	16 (≈ 41.4 µM)	4 (≈ 10.4 µM)	4 (≈ 10.4 µM)	32 (≈ 82.8 µM)	CC(C)(C)OC(=O)/C=C/c1ccnc2c1C(=O)c1sc([N+](=O)[O-])cc1C2=O
